Source: ChEMBL document CHEMBL1153938, “Synthesis of hydroxypyrone- and hydroxythiopyrone-based matrix metalloproteinase inhibitors: developing a structure-activity relationship” (Bioorg Med Chem Lett, 2009)
Values belong to the compound of their own block, whether it stands above or below them.

Key:
[1] = biological target: T1, Interstitial collagenase (Homo sapiens) (UniProt P03956); experiment: Inhibition of human MMP1 catalytic domain at 50 uM after 1 hr by fluorescent substrate assay
T1 sequence (whole entry): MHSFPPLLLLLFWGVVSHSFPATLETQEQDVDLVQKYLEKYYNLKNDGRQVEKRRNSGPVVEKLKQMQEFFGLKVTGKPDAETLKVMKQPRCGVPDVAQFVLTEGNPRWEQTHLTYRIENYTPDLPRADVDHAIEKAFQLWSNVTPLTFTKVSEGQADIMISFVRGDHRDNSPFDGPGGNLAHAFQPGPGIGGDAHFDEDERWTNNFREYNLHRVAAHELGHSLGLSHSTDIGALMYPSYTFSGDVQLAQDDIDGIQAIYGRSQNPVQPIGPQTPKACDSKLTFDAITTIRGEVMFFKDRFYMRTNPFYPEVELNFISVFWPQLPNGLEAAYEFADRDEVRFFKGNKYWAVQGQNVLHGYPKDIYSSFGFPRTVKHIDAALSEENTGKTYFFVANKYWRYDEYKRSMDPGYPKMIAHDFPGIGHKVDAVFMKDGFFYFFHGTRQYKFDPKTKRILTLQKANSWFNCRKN
Procedure, shortened: (§1)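 Single-concentration screen: each inhibitor tested at 50 µM against recombinant human MMP catalytic domain (MMP-1, MMP-2 or MMP-3) in a fluorescent substrate assay, with activity reported as percent inhibition.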

[2] = biological target: T2, 72 kDa type IV collagenase (Homo sapiens, UniProt P08253); experiment: Inhibition of human MMP2 catalytic domain by fluorescent substrate assay
Procedure, shortened: (§2)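 IC50 against human MMP catalytic domain (MMP-1, MMP-2 or MMP-3) from a fluorescent substrate assay. It was determined only for inhibitors showing relatively strong inhibition in the 50 µM screen.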
Target sequence in this assay (P08253 whole entry, the tested form may be a part): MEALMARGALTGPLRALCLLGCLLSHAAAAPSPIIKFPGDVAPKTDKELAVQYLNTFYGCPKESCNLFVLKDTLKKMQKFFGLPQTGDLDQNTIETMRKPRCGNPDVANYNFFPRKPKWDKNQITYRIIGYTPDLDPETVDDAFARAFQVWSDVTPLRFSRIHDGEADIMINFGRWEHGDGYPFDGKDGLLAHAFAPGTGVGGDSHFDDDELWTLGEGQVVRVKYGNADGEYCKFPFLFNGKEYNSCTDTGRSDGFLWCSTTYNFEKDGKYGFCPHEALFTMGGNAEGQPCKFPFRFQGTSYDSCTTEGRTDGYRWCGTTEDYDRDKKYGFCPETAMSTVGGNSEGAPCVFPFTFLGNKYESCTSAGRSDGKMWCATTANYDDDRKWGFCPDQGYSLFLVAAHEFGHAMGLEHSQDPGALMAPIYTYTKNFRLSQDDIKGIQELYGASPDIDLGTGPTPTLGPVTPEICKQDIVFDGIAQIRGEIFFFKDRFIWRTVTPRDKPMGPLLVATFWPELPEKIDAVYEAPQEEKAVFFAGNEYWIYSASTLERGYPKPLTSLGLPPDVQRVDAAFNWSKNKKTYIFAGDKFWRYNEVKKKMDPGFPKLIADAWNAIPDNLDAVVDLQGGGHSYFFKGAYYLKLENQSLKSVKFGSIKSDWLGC

Stromelysin-1 [3] = biological target: T3, Stromelysin-1 (Homo sapiens, UniProt P08254); experiment: Inhibition of human MMP3 catalytic domain at 50 uM after 1 hr by fluorescent substrate assay; procedure, shortened: as §1
T3 sequence (P08254 whole entry, the tested form may be a part): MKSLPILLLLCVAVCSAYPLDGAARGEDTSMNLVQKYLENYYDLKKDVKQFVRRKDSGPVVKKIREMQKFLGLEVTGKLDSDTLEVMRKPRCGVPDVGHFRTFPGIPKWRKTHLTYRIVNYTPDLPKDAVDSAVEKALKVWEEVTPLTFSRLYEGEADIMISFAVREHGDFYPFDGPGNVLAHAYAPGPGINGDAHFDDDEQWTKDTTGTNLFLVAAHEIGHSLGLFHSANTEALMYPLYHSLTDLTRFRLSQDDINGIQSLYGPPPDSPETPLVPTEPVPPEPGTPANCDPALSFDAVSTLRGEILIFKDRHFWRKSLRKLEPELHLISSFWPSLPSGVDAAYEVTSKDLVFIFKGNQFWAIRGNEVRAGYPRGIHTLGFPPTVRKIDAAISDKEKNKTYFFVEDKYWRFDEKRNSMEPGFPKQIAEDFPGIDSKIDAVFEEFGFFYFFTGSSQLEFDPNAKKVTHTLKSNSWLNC

[4] = biological target: T2, 72 kDa type IV collagenase; experiment: Inhibition of human MMP2 catalytic domain at 50 uM after 1 hr by fluorescent substrate assay; procedure, shortened: as §1
Target sequence in this assay (P08253 110-660 limits assumed): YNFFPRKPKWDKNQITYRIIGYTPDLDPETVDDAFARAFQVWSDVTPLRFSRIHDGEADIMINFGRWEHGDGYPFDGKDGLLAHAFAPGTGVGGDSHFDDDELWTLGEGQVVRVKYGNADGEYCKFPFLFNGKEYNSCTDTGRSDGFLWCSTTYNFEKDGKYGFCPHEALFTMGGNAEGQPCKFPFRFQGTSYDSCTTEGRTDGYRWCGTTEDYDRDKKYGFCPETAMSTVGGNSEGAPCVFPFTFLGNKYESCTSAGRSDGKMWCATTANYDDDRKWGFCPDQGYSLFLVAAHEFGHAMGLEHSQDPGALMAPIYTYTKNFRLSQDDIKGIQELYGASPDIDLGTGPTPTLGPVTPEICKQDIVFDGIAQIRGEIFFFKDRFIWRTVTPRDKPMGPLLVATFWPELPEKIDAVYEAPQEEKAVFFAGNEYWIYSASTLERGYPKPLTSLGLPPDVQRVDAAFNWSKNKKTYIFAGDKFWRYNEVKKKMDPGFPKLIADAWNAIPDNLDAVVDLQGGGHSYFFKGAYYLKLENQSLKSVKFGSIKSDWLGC

Stromelysin-1 [5] = biological target: T3, Stromelysin-1; experiment: Inhibition of human MMP3 catalytic domain by fluorescent substrate assay; procedure, shortened: as §2
Interstitial collagenase = biological target: T4, Interstitial collagenase (Homo sapiens, UniProt P03956); experiment: Inhibition of human MMP1 catalytic domain by fluorescent substrate assay; procedure, shortened: as §2
T4 sequence (P03956 whole entry): T1 sequence (whole entry)

SMILES: Cc1cc(=O)c(O)c(CNCc2ccc(-c3ccccc3)cc2)o1
inhibition [1]: 6%
IC50 [2]: 37.7 µM
inhibition (Stromelysin-1 [3]): 4%
inhibition [4]: 63%

SMILES: Cc1cc(=S)c(O)c(C(=O)NCc2ccc(-c3ccccc3)cc2)o1
IC50 (Stromelysin-1 [5]): 5.6 µM

SMILES: Cc1cc(=O)c(O)c(COCc2ccc(-c3ccccc3)cc2)o1
inhibition [1]: 21%
inhibition (Stromelysin-1 [3]): 26%
inhibition [4]: 15%

SMILES: O=C(NCc1ccc(-c2ccccc2)cc1)c1cc(=S)c(O)co1
inhibition [1]: 62%
IC50 [2]: 14.4 µM
IC50 (Interstitial collagenase): 44 µM
inhibition (Stromelysin-1 [3]): 91%
IC50 (Stromelysin-1 [5]): 13.3 µM
inhibition [4]: 98%

SMILES: CCOC(=O)c1c(C)oc(CNCc2ccc(-c3ccccc3)cc2)c(O)c1=O
inhibition [1]: 13%
inhibition (Stromelysin-1 [3]): < 1%
inhibition [4]: 18%

SMILES: Cc1cc(=O)c(O)c(C(=O)NCc2ccc(-c3ccccc3)cc2)o1
IC50 (Interstitial collagenase): > 50 µM

SMILES: COc1ccc(CNC(=O)c2c(C)occ(O)c2=O)cc1
inhibition [1]: 15%
inhibition (Stromelysin-1 [3]): 18%
inhibition [4]: 33%

Results, then the compound that gave them:

inhibition [1]: 29%
inhibition (Stromelysin-1 [3]): 93%
inhibition [4]: 26%
SMILES: COc1ccc(CNC(=O)c2oc(C)cc(=O)c2O)cc1

inhibition [1]: 12%
inhibition (Stromelysin-1 [3]): 44%
inhibition [4]: 14%
SMILES: O=C(NCc1ccc(-c2ccccc2)cc1)c1cc(=O)c(O)co1

inhibition [1]: 49%
IC50 [2]: 30 µM
inhibition (Stromelysin-1 [3]): 36%
inhibition [4]: 69%
SMILES: COc1ccc(CNC(=O)c2c(C)occ(O)c2=S)cc1

inhibition [1]: 17%
inhibition (Stromelysin-1 [3]): 32%
inhibition [4]: 24%
SMILES: Cc1occ(O)c(=O)c1C(=O)NCc1ccc(O)cc1

inhibition [1]: 66%
inhibition (Stromelysin-1 [3]): 94%
IC50 (Stromelysin-1 [5]): 3.7 µM
inhibition [4]: 25%
SMILES: Cc1cc(=O)c(O)c(C(=O)NCc2ccc(O)cc2)o1

inhibition [1]: 18%
inhibition (Stromelysin-1 [3]): 32%
inhibition [4]: 24%
SMILES: COc1ccc(CNC(=O)c2c(C)oc(CO)c(O)c2=O)cc1

inhibition [1]: 16%
inhibition (Stromelysin-1 [3]): 22%
inhibition [4]: 11%
SMILES: COc1ccc(CNC(=O)c2cc(=O)c(O)co2)cc1

inhibition [1]: 15%
inhibition (Stromelysin-1 [3]): 28%
inhibition [4]: 21%
SMILES: Cc1occ(O)c(=O)c1C(=O)NCc1ccc(-c2ccccc2)cc1

inhibition [1]: 31%
inhibition (Stromelysin-1 [3]): 91%
IC50 (Stromelysin-1 [5]): 13.9 µM
inhibition [4]: 85%
SMILES: COc1ccc(CNC(=O)c2cc(=S)c(O)co2)cc1

inhibition [1]: 52%
IC50 [2]: 23 µM
inhibition (Stromelysin-1 [3]): 45%
inhibition [4]: 94%
SMILES: Cc1occ(O)c(=S)c1C(=O)NCc1ccc(-c2ccccc2)cc1

inhibition [1]: 70%
IC50 [2]: 19 µM
IC50 (Interstitial collagenase): 30 µM
inhibition (Stromelysin-1 [3]): 97%
IC50 (Stromelysin-1 [5]): 16.4 µM
inhibition [4]: 94%
SMILES: COc1ccc(CNC(=O)c2oc(C)cc(=S)c2O)cc1
